Experimental data published in ChEMBL document CHEMBL4033604, “Cytotoxicity and Mechanism of Action of the Marine-Derived Fungal Metabolite Trichodermamide B and Synthetic Analogues” (J Nat Prod, 2017).
The source made the active and inactive calls.

Key:
HeLa [1] = experiment: Cytotoxicity against human HeLa cells assessed as inhibition of colony formation pretreated for 4 hrs followed by compound washout measured after 10 days by crystal violet staining based assay; assay type: functional, cell-based
Procedure, shortened: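 HeLa plated at 150 cells per dish, exposed 4 h to DMSO or IC85 concentration, washed with PBS, regrown in fresh medium 10 days; fixed, stained with 0.5% crystal violet in 10% methanol, colonies counted; n = 3−5 experiments in duplicate; one-way ANOVA.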

HeLa [2] = experiment: Cytotoxicity against human HeLa cells after 48 hrs by SRB assay; assay type: functional, cell-based
Procedure, shortened: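 HeLa cells treated over a concentration range for 48 h; survival by sulforhodamine B staining relative to vehicle control; four-parameter nonlinear regression; IC50 and IC85 as concentrations giving 50% or 85% inhibition of cell density; time-zero cell density marks cytotoxicity threshold; mean ± SEM, n = 4 independent experiments in triplicate.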

HeLa [3] = experiment: Induction of apoptosis in human HeLa cells assessed as upregulation of cleaved PARP protein levels at IC85 after 24 hrs by Western blot analysis; assay type: functional, cell-based
Procedure, shortened: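 HeLa treated with IC85 concentration or 0.1% DMSO over a 4, 8, 16, 24 h time course; whole-cell lysates (protease inhibitors, 50 mM NaF, 200 μM Na3VO4, 1 mM PMSF), equal protein on 12% Bis-Tris SDS-PAGE, PVDF blot probed for cleaved PARP with GAPDH loading control (1:1000); two independent experiments.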

HeLa [4] = experiment: Cell cycle arrest in human HeLa cells at IC85 after 4 to 24 hrs by Krishan's reagent staining-based flow cytometric method; assay type: functional
HeLa [5] = experiment: Induction of double stranded DNA breaks in human HeLa cells assessed as gamma-H2Ax phosphorylation at Ser139 residue at IC50 after 24 hrs by Hoechst 33342 staining-based indirect immunofluorescence microscopic method; assay type: cell-based
Procedure, shortened: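 HeLa exposed 24 h to IC50 concentration or 0.6% DMSO; fixed in ice-cold MeOH 5 min, blocked 10% bovine calf serum 20 min, anti-γH2A.X (Ser139) 2 h then Alexa Fluor 594 secondary 1 h at room temperature; nuclei counterstained Hoechst 33342; foci scored by fluorescence microscopy; n = 2 experiments in duplicate.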

LNCaP = experiment: Cytotoxicity against human LNCAP cells after 24 to 72 hrs by MTT assay; assay type: functional, cell-based
PC-3 = experiment: Cytotoxicity against human PC3 cells after 24 to 72 hrs by MTT assay; assay type: functional, cell-based
[6] = Cytotoxicity against mouse lymphoma cells by MTT assay; assay type: functional, cell-based; settings: Lymphoma cell
CWR22R = experiment: Cytotoxicity against human 22Rv1 cells after 24 to 72 hrs by MTT assay; assay type: functional, cell-based
HeLa [7] = experiment: Cell cycle arrest in human HeLa cells assessed as accumulation at G2/M phase at IC85 after 24 hrs by Krishan's reagent staining-based flow cytometric method; assay type: functional
HL-60 = experiment: Cytotoxicity against human HL60 cells; assay type: functional, cell-based
A549 = experiment: Cytotoxicity against human A549 cells; assay type: functional, cell-based
P388 = experiment: Cytotoxicity against mouse P388 cells; assay type: functional, cell-based

| SMILES | IC50 (HeLa [2]) [µM] | IC85 (HeLa [2]) [µM] | also measured |
| --- | --- | --- | --- |
| CCOC(=O)C1=NO[C@H]2CC(=O)[C@@H]3O[C@@H]3[C@@]2(O)C1 (relative stereo) | 1.4 | 3.4 | inhibition (HeLa [1]): inactive; Activity (HeLa [3]): inactive; Activity (HeLa [4]): inactive; Activity (HeLa [5]): inactive |
| CNc1cc2ccc(OC)c(OC)c2oc1=O | > 10 | > 10 |  |
| COc1ccc([C@H]2SS[C@@]34C[C@]5(O)[C@H](Cl)C=C[C@@H](O)[C@@H]5ON3C(=O)[C@@H]2N(C)C4=O)c(O)c1OC |  |  | IC50 (LNCaP): 510 to 5110 nM; IC50 (PC-3): 510 to 5110 nM; IC50 [6]: 2000 nM; IC50 (CWR22R): 510 to 5110 nM |
| COc1ccc2cc(N(C)C(=O)C3=NO[C@H]4[C@@H]5O[C@@H]5C=C[C@@]4(O)C3)c(=O)oc2c1OC | > 10 | > 10 |  |
| COc1ccc2cc(N)c(=O)oc2c1OC | > 10 | > 10 |  |
| COc1ccc2cc(N(C)C(=O)C3=NO[C@H]4C=C[C@@H]5O[C@@H]5[C@@]4(O)C3)c(=O)oc2c1OC | > 10 | > 10 |  |
| CCOC(=O)C1=NO[C@H]2CC(=O)C=C[C@@]2(O)C1 | 12 | 32 | inhibition (HeLa [1]): Active; Activity (HeLa [7]): Active; Activity (HeLa [5]): inactive |
| COc1ccc2cc(NC(=O)C3=NO[C@H]4C=CC=C[C@@]4(O)C3)c(=O)oc2c1OC | > 10 | > 10 |  |
| CCOC(=O)C1=NO[C@H]2C=CC=C[C@@]2(O)C1 | > 10 | > 10 |  |
| COc1ccc2cc(N(C)C(=O)C3=NO[C@H]4[C@H](O)C=C[C@@H](O)[C@@]4(O)C3)c(=O)oc2c1OC [TRICHODERMAMIDE C] | > 10 | > 10 |  |
| COc1ccc2cc(N(C)C(=O)C3=NO[C@H]4C=CC=C[C@@]4(O)C3)c(=O)oc2c1OC | > 10 | > 10 |  |
| COc1ccc2cc(NC(=O)C3=NO[C@H]4C=C[C@@H]5O[C@@H]5[C@@]4(O)C3)c(=O)oc2c1OC | > 10 | > 10 |  |
| COc1ccc2cc(NC(=O)C3=NO[C@H]4CC(=O)C=C[C@@]4(O)C3)c(=O)oc2c1OC (relative stereo) | 5.7 | 12 | inhibition (HeLa [1]): inactive; Activity (HeLa [3]): inactive; Activity (HeLa [4]): inactive; Activity (HeLa [5]): inactive |
| CCOC(=O)C1=NO[C@H]2C=C[C@@H]3O[C@@H]3[C@@]2(O)C1 | > 10 | > 10 |  |
| COc1ccc2cc(NC(=O)C3=NO[C@H]4[C@H](O)C=C[C@@H](O)[C@@]4(O)C3)c(=O)oc2c1OC [TRICHODERMAMIDE A] | > 10 | > 10 | IC50 (HL-60): 89 µM; IC50 (A549): > 100 µM; IC50 (P388): > 100 µM |
| COc1ccc2cc(NC(=O)C3=NO[C@H]4CC(=O)[C@@H]5O[C@@H]5[C@@]4(O)C3)c(=O)oc2c1OC | > 10 | > 10 |  |
| CCOC(=O)C1=NO[C@H]2[C@@H]3O[C@@H]3C=C[C@@]2(O)C1 | 21 | 51 | inhibition (HeLa [1]): inactive; Activity (HeLa [3]): inactive; Activity (HeLa [4]): inactive; Activity (HeLa [5]): inactive |
| COc1ccc2cc(NC(=O)C3=NO[C@H]4[C@H](O)C=C[C@@H](Cl)[C@@]4(O)C3)c(=O)oc2c1OC [TRICHODERMAMIDE B] | 3.1 | 18 | inhibition (HeLa [1]): Active; Activity (HeLa [5]): Active |
| COc1ccc2cc(NC(=O)[C@@]34C[C@]5(O)[C@@H](C=C[C@@H](O)[C@@H]5ON3)S4)c(=O)oc2c1OC |  |  | IC50 (HL-60): 84 µM; IC50 (A549): > 100 µM; IC50 (P388): > 100 µM |
